Results as given in ChEMBL document CHEMBL3588845, “Protozoan Parasite Growth Inhibitors Discovered by Cross-Screening Yield Potent Scaffolds for Lead Discovery” (J Med Chem, 2015).

System: Leishmania major
Assay: Antiparasite activity against Leishmania major promastigotes assessed as growth inhibition incubated for 44 hrs by alamar blue dye based fluorescence assay
Format: functional, organism-based
Settings: not given
`Fc1cccc(COc2ccc(Nc3ncnc4ccc(-c5cccc(N6CCOCC6)c5)cc34)cc2Cl)c1` showed an EC50 of 3000 nM.
`CN1CCN(S(=O)(=O)c2ccc(-c3ccc4ncnc(Nc5ccc(OCc6cccc(F)c6)c(Cl)c5)c4c3)cc2)CC1` showed an EC50 of 2800 nM.
`O=S(=O)(c1ccc(-c2ccc3ncnc(Nc4ccc(OCc5ccccc5)c(Cl)c4)c3c2)cc1)N1CCOCC1` showed an EC50 of 500 nM.
Molecule `CN1CCCN(S(=O)(=O)c2ccc(-c3ccc4nncc(Nc5ccc(OCc6cccc(F)c6)c(Cl)c5)c4c3)cc2)CC1` has an EC50 of 4100 nM.
Molecule `O=S(=O)(c1ccc(-c2ccc3nccc(Nc4ccc(OCc5ccccc5)c(Cl)c4)c3c2)cc1)N1CCOCC1` has an EC50 of 200 nM.
In the case of `CN1CCN(S(=O)(=O)c2ccc(-c3ccc4c(Nc5ccc(OCc6cccc(F)c6)c(Cl)c5)ccnc4c3)cc2)CC1`, the EC50 is reported as 1000 nM.

System: Trypanosoma brucei
Assay: Antiparasite activity against Trypanosoma brucei 427 assessed as growth inhibition incubated for 48 hrs by PrestoBlue based fluorescence assay
Format: functional, organism-based
Settings: Trypanosoma brucei, 427, 48 h
Molecule `Fc1cccc(COc2ccc(Nc3ncnc4ccc(-c5cccc(N6CCOCC6)c5)cc34)cc2Cl)c1` has an EC50 of 42 nM.
In the case of `O=S(=O)(c1ccc(-c2ccc3ncnc(Nc4ccc(OCc5ccccc5)c(Cl)c4)c3c2)cc1)N1CCOCC1`, the EC50 is reported as 1400 nM.
With `CN1CCCN(S(=O)(=O)c2ccc(-c3ccc4nncc(Nc5ccc(OCc6cccc(F)c6)c(Cl)c5)c4c3)cc2)CC1` the EC50 was 580 nM.
For `O=S(=O)(c1ccc(-c2ccc3nccc(Nc4ccc(OCc5ccccc5)c(Cl)c4)c3c2)cc1)N1CCOCC1`, the EC50 was 2100 nM.
With `CN1CCN(S(=O)(=O)c2ccc(-c3ccc4c(Nc5ccc(OCc6cccc(F)c6)c(Cl)c5)ccnc4c3)cc2)CC1` the EC50 was 79 nM.

System: Trypanosoma cruzi
Assay: Antiparasite activity against Trypanosoma cruzi Tulahuen expressing beta-galactosidase assessed as growth inhibition incubated for 96 hrs by CPRG dye based assay
Format: functional, organism-based
Settings: not given
`Fc1cccc(COc2ccc(Nc3ncnc4ccc(-c5cccc(N6CCOCC6)c5)cc34)cc2Cl)c1` showed an EC50 of 1800 nM.
For `CN1CCCN(S(=O)(=O)c2ccc(-c3ccc4nncc(Nc5ccc(OCc6cccc(F)c6)c(Cl)c5)c4c3)cc2)CC1`, the EC50 was 2200 nM.
In the case of `O=S(=O)(c1ccc(-c2ccc3nccc(Nc4ccc(OCc5ccccc5)c(Cl)c4)c3c2)cc1)N1CCOCC1`, the EC50 is reported as 49000 nM.
In the case of `CN1CCN(S(=O)(=O)c2ccc(-c3ccc4c(Nc5ccc(OCc6cccc(F)c6)c(Cl)c5)ccnc4c3)cc2)CC1`, the EC50 is reported as 730 nM.

System: not listed separately
Assay: Aqueous solubility of the compound
Format: physicochemical
Settings: buffer
Procedure, shortened: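 Aqueous solubility measured as thermodynamic solubility.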
`Fc1cccc(COc2ccc(Nc3ncnc4ccc(-c5cccc(N6CCOCC6)c5)cc34)cc2Cl)c1` gave a solubility of under 1 µM.
`O=S(=O)(c1ccc(-c2ccc3nccc(Nc4ccc(OCc5ccccc5)c(Cl)c4)c3c2)cc1)N1CCOCC1` gave a solubility of under 1 µM.

System: Plasmodium falciparum
Assay: Antiparasite activity against drug resistant Plasmodium falciparum C235 assessed as growth inhibition incubated for 72 hrs by SYBR green fluorescence assay
Format: functional, organism-based
Settings: C235, 72 h
Molecule `CN1CCCN(S(=O)(=O)c2ccc(-c3ccc4nncc(Nc5ccc(OCc6cccc(F)c6)c(Cl)c5)c4c3)cc2)CC1` has an EC50 of 19 nM.
In the case of `O=S(=O)(c1ccc(-c2ccc3nccc(Nc4ccc(OCc5ccccc5)c(Cl)c4)c3c2)cc1)N1CCOCC1`, the EC50 is reported as 54 nM.
With `CN1CCN(S(=O)(=O)c2ccc(-c3ccc4c(Nc5ccc(OCc6cccc(F)c6)c(Cl)c5)ccnc4c3)cc2)CC1` the EC50 was 39 nM.

System: not listed separately
Assay: Toxicity against human HepG2 cells incubated for 48 hrs by MTT assay
Format: cell-based
Settings: read-out: TC50
Work on `Fc1cccc(COc2ccc(Nc3ncnc4ccc(-c5cccc(N6CCOCC6)c5)cc34)cc2Cl)c1` yielded a CC50 at 48 h of over 15 µM.
In the case of `CN1CCN(S(=O)(=O)c2ccc(-c3ccc4ncnc(Nc5ccc(OCc6cccc(F)c6)c(Cl)c5)c4c3)cc2)CC1`, the CC50 at 48 h is reported as over 15 µM.
With `O=S(=O)(c1ccc(-c2ccc3ncnc(Nc4ccc(OCc5ccccc5)c(Cl)c4)c3c2)cc1)N1CCOCC1` the CC50 at 48 h was over 15 µM.
Work on `CN1CCCN(S(=O)(=O)c2ccc(-c3ccc4nncc(Nc5ccc(OCc6cccc(F)c6)c(Cl)c5)c4c3)cc2)CC1` yielded a CC50 at 48 h of 7.3 µM.
Molecule `O=S(=O)(c1ccc(-c2ccc3nccc(Nc4ccc(OCc5ccccc5)c(Cl)c4)c3c2)cc1)N1CCOCC1` has a CC50 at 48 h of over 5 µM.
Work on `CN1CCN(S(=O)(=O)c2ccc(-c3ccc4c(Nc5ccc(OCc6cccc(F)c6)c(Cl)c5)ccnc4c3)cc2)CC1` yielded a CC50 at 48 h of over 4 µM.

System: Trypanosoma cruzi
Assay: Antiparasite activity against Trypanosoma cruzi Tulahuen expressing beta-galactosidase assessed as growth inhibition at 10 uM incubated for 96 hrs by CPRG dye based assay
Format: functional
Settings: read-out: GI
In the case of `CN1CCN(S(=O)(=O)c2ccc(-c3ccc4ncnc(Nc5ccc(OCc6cccc(F)c6)c(Cl)c5)c4c3)cc2)CC1`, the inhibition of growth at 10 µM is reported as 60%.
For `O=S(=O)(c1ccc(-c2ccc3ncnc(Nc4ccc(OCc5ccccc5)c(Cl)c4)c3c2)cc1)N1CCOCC1`, the inhibition of growth at 10 µM was 9.5%.

System: Hepatocyte
Assay: Intrinsic clearance in rat hepatocytes assessed per 10^6 cells
Format: ADME, cell-based
Settings: not given
For `O=S(=O)(c1ccc(-c2ccc3nccc(Nc4ccc(OCc5ccccc5)c(Cl)c4)c3c2)cc1)N1CCOCC1`, the CLH was 13.93 µL/min.

System: not listed separately
Assay: Protein binding in plasma (unknown origin) assessed as fraction unbound
Format: ADME, cell-free
Settings: not given
`Fc1cccc(COc2ccc(Nc3ncnc4ccc(-c5cccc(N6CCOCC6)c5)cc34)cc2Cl)c1` showed a Fu of under 1%.
Work on `O=S(=O)(c1ccc(-c2ccc3nccc(Nc4ccc(OCc5ccccc5)c(Cl)c4)c3c2)cc1)N1CCOCC1` yielded a Fu of under 1%.
In the case of `CN1CCN(S(=O)(=O)c2ccc(-c3ccc4c(Nc5ccc(OCc6cccc(F)c6)c(Cl)c5)ccnc4c3)cc2)CC1`, the Fu is reported as under 1%.

System: Plasmodium falciparum
Assay: Antiparasite activity against Plasmodium falciparum D6 assessed as growth inhibition incubated for 72 hrs by SYBR green fluorescence assay
Format: functional, organism-based
Settings: D6, 72 h
Work on `Fc1cccc(COc2ccc(Nc3ncnc4ccc(-c5cccc(N6CCOCC6)c5)cc34)cc2Cl)c1` yielded an EC50 of 230 nM.
`CN1CCN(S(=O)(=O)c2ccc(-c3ccc4ncnc(Nc5ccc(OCc6cccc(F)c6)c(Cl)c5)c4c3)cc2)CC1` showed an EC50 of 27 nM.
`O=S(=O)(c1ccc(-c2ccc3ncnc(Nc4ccc(OCc5ccccc5)c(Cl)c4)c3c2)cc1)N1CCOCC1` gave an EC50 of 260 nM.
Work on `CN1CCCN(S(=O)(=O)c2ccc(-c3ccc4nncc(Nc5ccc(OCc6cccc(F)c6)c(Cl)c5)c4c3)cc2)CC1` yielded an EC50 of 27 nM.
Work on `O=S(=O)(c1ccc(-c2ccc3nccc(Nc4ccc(OCc5ccccc5)c(Cl)c4)c3c2)cc1)N1CCOCC1` yielded an EC50 of 32 nM.
In the case of `CN1CCN(S(=O)(=O)c2ccc(-c3ccc4c(Nc5ccc(OCc6cccc(F)c6)c(Cl)c5)ccnc4c3)cc2)CC1`, the EC50 is reported as 19 nM.

System: Leishmania major
Assay: Antiparasite activity against luciferase-expressing Leishmania major amastigotes isolated from infected in mouse RAW264.7 cells assessed as growth inhibition incubated for 96 hrs by luciferase reporter gene assay
Format: functional, organism-based
Settings: RAW264.7, 96 h
Work on `Fc1cccc(COc2ccc(Nc3ncnc4ccc(-c5cccc(N6CCOCC6)c5)cc34)cc2Cl)c1` yielded an EC50 of 8000 nM.
Work on `CN1CCN(S(=O)(=O)c2ccc(-c3ccc4ncnc(Nc5ccc(OCc6cccc(F)c6)c(Cl)c5)c4c3)cc2)CC1` yielded an EC50 of 1600 nM.
`O=S(=O)(c1ccc(-c2ccc3ncnc(Nc4ccc(OCc5ccccc5)c(Cl)c4)c3c2)cc1)N1CCOCC1` gave an EC50 of over 15000 nM.
`CN1CCCN(S(=O)(=O)c2ccc(-c3ccc4nncc(Nc5ccc(OCc6cccc(F)c6)c(Cl)c5)c4c3)cc2)CC1` gave an EC50 of 1060 nM.
With `O=S(=O)(c1ccc(-c2ccc3nccc(Nc4ccc(OCc5ccccc5)c(Cl)c4)c3c2)cc1)N1CCOCC1` the EC50 was 3400 nM.
With `CN1CCN(S(=O)(=O)c2ccc(-c3ccc4c(Nc5ccc(OCc6cccc(F)c6)c(Cl)c5)ccnc4c3)cc2)CC1` the EC50 was 1600 nM.

System: Plasmodium falciparum
Assay: Antiparasite activity against drug resistant Plasmodium falciparum W2 assessed as growth inhibition incubated for 72 hrs by SYBR green fluorescence assay
Format: functional, organism-based
Settings: W2, 72 h
For `CN1CCCN(S(=O)(=O)c2ccc(-c3ccc4nncc(Nc5ccc(OCc6cccc(F)c6)c(Cl)c5)c4c3)cc2)CC1`, the EC50 was 63 nM.
`O=S(=O)(c1ccc(-c2ccc3nccc(Nc4ccc(OCc5ccccc5)c(Cl)c4)c3c2)cc1)N1CCOCC1` showed an EC50 of 110 nM.
With `CN1CCN(S(=O)(=O)c2ccc(-c3ccc4c(Nc5ccc(OCc6cccc(F)c6)c(Cl)c5)ccnc4c3)cc2)CC1` the EC50 was 42 nM.
